Measured values: ChEMBL document CHEMBL1146177, “Total synthesis and biological evaluation of viscolin, a 1,3-diphenylpropane as a novel potent anti-inflammatory agent” (Bioorg Med Chem Lett, 2006)

Legend:
BV-2 [1] = assay: Inhibition of NOS-dependent nitric oxide production in mouse BV2 cells; type: functional, cell-based
Procedure, shortened: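 Murine BV2 microglial cells. NOX activity was read as ROS production and NOS activity as NO production. DPI (NOX inhibitor) and L-NAME (NOS inhibitor) served as positive controls. IC50 is the mean ± SEM of 5–6 experiments on different days with cells from different passages.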

CD4+ve Th [2] = assay: Inhibition of PMA plus ionomycin-induced IL2 production in human CD4+ Th cells measured as mean channel fluorescence at 5 uM; type: functional
Procedure, shortened: (§1)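 Human leukocytes were stimulated with PMA plus ionomycin. IL-2 (CD4+ Th cells) and IFN-γ (CD8+ cells) were measured by intracellular cytokine staining and read as mean channel fluorescence. Significance was tested against activator alone (P<0.05).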

[3] = Cytotoxicity against microglial cells at 10 uM; conditions: mouse, microglia
BV-2 [4] = assay: Inhibition of LPS-induced TNFalpha production in mouse BV2 cells measured as mean channel fluorescence at 25 uM
BV-2 [5] = assay: Inhibition of LPS-induced TNFalpha production in mouse BV2 cells measured as mean channel fluorescence at 5 uM
[6] = Inhibition of PMA plus ionomycin-induced IFN-gamma production in human CD8+ leukocytes measured as mean channel fluorescence at 5 uM; type: functional; procedure, shortened: as §1
[7] = Inhibition of PMA plus ionomycin-induced IFN-gamma production in human CD8+ leukocytes measured as mean channel fluorescence at 25 uM; type: functional; procedure, shortened: as §1
CD4+ve Th [8] = assay: Inhibition of PMA plus ionomycin-induced IL2 production in human CD4+ Th cells measured as mean channel fluorescence at 25 uM; type: functional; procedure, shortened: as §1
[9] = Cytotoxicity against microglial cells at 5 uM; conditions: mouse, microglia
[10] = Inhibition of fMLP-induced ROS production in human leukocytes at 25 uM; type: functional; conditions: Leukocyte
[11] = Cytotoxicity against microglial cells at 25 uM; conditions: mouse, microglia
[12] = Inhibition of PMA-induced ROS production in human leukocytes at 25 uM; type: functional; conditions: Leukocyte
BV-2 [13] = assay: Inhibition of NADPH oxidase-dependent reactive oxygen species production in mouse BV2 cells
[14] = Inhibition of PMA-induced ROS production in human PMN; type: functional
Procedure, shortened: (§2)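 Peripheral human neutrophils (PMN) or mononuclear cells (MNC) were stimulated with PMA (a PKC activator) or fMLP to induce ROS. IC50 is the mean ± SEM of 3–5 experiments on different days with cells from different donors.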

[15] = Inhibition of fMLP-induced ROS production in human PMN; type: functional; procedure, shortened: as §2
[16] = Inhibition of fMLP-induced ROS production in human mononuclear leukocytes; type: functional, cell-based; procedure, shortened: as §2
[17] = Inhibition of PMA-induced ROS production in human mononuclear leukocytes; type: functional, cell-based; procedure, shortened: as §2
[18] = DPPH radical scavenging activity; type: functional
[19] = Inhibition of fMLP-induced calcium mobilisation in human peripheral leukocytes at 25 uM; type: functional
Procedure, shortened: (§3)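 Human leukocytes were preloaded with Fura-2, and intracellular Ca2+ rise was followed after fMLP stimulation. Inhibition is expressed as % of the calcium increment in drug-free samples (taken as 100%). Values are the mean ± SEM of 3 experiments on different days with different donors.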

[20] = target: T1, Protein kinase C (PKC) (Homo sapiens) (UniProt O94806+P41743+P17252+P05129+Q05655+P05771+Q05513+Q02156+P24723+Q15139+Q04759); assay: Inhibition of PKC at 25 uM by ELISA; type: protein assay
Procedure, shortened: (§4)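 Protein kinase activity in human leukocytes is expressed as % inhibition relative to drug-free samples (taken as 100%). Values are the mean ± SEM of 3 experiments on different days with cells from different donors.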

[21] = target: T1, Protein kinase C (PKC) (Homo sapiens); assay: Inhibition of PKC in human peripheral leucocytes at 5 uM by ELISA; type: cell-based; procedure, shortened: as §4
[22] = Inhibition of fMLP-induced calcium mobilisation in human peripheral leukocytes at 5 uM; type: functional; procedure, shortened: as §3

| Compound | IC50 (BV-2 [1]) | Activity (CD4+ve Th [2]) | Activity [3] | Activity (BV-2 [4]) | Activity (BV-2 [5]) | Activity [6] | Activity [7] | Activity (CD4+ve Th [8]) | Activity [9] | Activity [11] | other results |
| --- | --- | --- | --- | --- | --- | --- | --- | --- | --- | --- | --- |
| COc1cc(CCCc2c(OC)cc(OCc3ccccc3)c(OC)c2OC)ccc1OCc1ccccc1 | 20 µM | 100 | 8.9% | 154 | 164 | 59 | 65 | 102 | 14.6% | 9.6% | inhibition at 25 µM [10]: 37%; inhibition at 25 µM [12]: 20% |
| COc1cc(C/C=C/c2c(OC)cc(OCc3ccccc3)c(OC)c2OC)ccc1OCc1ccccc1 | 19 µM | 101 | 8.1% | 155 | 164 | 60 | 65 | 103 | 8.6% | 10% | inhibition at 25 µM [10]: 37%; inhibition at 25 µM [12]: 20% |
| c1ccc2c(c1)[I+]c1ccccc1-2 [DIPHENYLENEIODONIUM] | – | – | – | – | – | – | – | – | – | – | IC50 (BV-2 [13]): 10.2 µM |
| COC(=O)[C@@H](N)CCCNC(=N)N[N+](=O)[O-] [L-NAME] | 36 µM | – | – | – | – | – | – | – | – | – | – |
| O=c1c(O)c(-c2ccc(O)c(O)c2)oc2cc(O)cc(O)c12 [QUERCETIN] | – | – | – | – | – | – | – | – | – | – | IC50 [14]: 5.5 µM; IC50 [15]: 2500 nM; IC50 [16]: 4 µM; IC50 [17]: 3.1 µM |
| Cc1c(C)c2c(c(C)c1O)CCC(C)(C(=O)O)O2 (stereo unspecified) [TROLOX] | – | – | – | – | – | – | – | – | – | – | IC50 [18]: 40.5 µM |
| COc1cc(CCCc2c(OC)cc(O)c(OC)c2OC)ccc1O [VISCOLIN] | 24 µM | 99 | 8.9% | 121 | 155 | 72 | 67 | 112 | 9.6% | 14.6% | IC50 [14]: 12 µM; IC50 [15]: 1400 nM; IC50 [16]: 2.5 µM; inhibition at 25 µM [19]: 53.5%; IC50 [17]: 8.3 µM; IC50 [18]: 49.2 µM; IC50 (BV-2 [13]): 29.2 µM; inhibition [20]: 48.8%; inhibition [21]: 34.4%; inhibition at 5 µM [22]: 36.7% |
